Assay [1] in a line: inhibitors of TNFa-induced NFkB p65 translocation, primary screen, imaging, HUVEC, MLSMR starter and 10KST1 sets (AID 438;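 active means inhibition above 20% together with a positive visual image hit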;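 further: compound added about 3h40 before a 20 min TNFalpha stimulation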;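 on inhibition: signal is the nuclear over cytoplasmic p65 intensity ratio per well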). Particulars: HUVEC TNFa-induced p65 nuclear translocation; cell count: measured here: nuclei count (cytotoxicity indicator), at 2.08 µM; inhibition: at 2 µM, stronger effect = higher value, 0% TNFa-plus-vehicle, 100% no-TNFa wells.
Assay [2] in a line: inhibitors of mutant huntingtin aggregation, primary screen, imaging, exon1htt(103Q)mCFP cells, high-content imaging (AID 483;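 active means visual image review flags a hit and inhibition of aggregation exceeds 20%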;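 further: compound exposure lasted 3 days before fixation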;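 on nuclei count: percent of the per-plate median nuclei count of sample wells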). As to conditions: exon1htt(103Q)mCFP cell line, aggregate imaging, at 2 µM; inhibition of aggregation: stronger effect = higher value; nuclei count: measured here: cell count, toxicity.
A short description of assay [3]: inhibitors of E-selectin induction by TNFa, primary screen, imaging, HUVEC, immunofluorescence, MLSMR starter and 10KST1 sets (AID 487;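 active means visually confirmed hit in the image check and inhibition above 20%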;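 on inhibition: signal is fraction of cell area covered by stained E-selectin grains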;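 on nuclei count: 100% = median nuclei count of all wells on the same plate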). Particulars: HUVEC TNFalpha-induced E-selectin immunofluorescence imaging, at 2 µM; inhibition: stronger effect = higher value; nuclei count: measured here: cell number, toxicity.
Assay [4] deals with Voltage-gated potassium channel subunit beta-2 (Rattus norvegicus) (UniProt P62483). As to the kind of experiment: KvBeta enzyme negative modulators, primary screen, biochemical, NADPH fluorescence (AID 622).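 Further: slope of raw intensity against log time taken from 70 to 1610 s.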 As to conditions: recombinant KvBeta, 4-cyanobenzaldehyde reduction, at 10 µM, stronger effect = higher value.
Voltage-gated potassium channel subunit beta-2 (Rattus norvegicus), sequence (P62483 whole entry, looked up): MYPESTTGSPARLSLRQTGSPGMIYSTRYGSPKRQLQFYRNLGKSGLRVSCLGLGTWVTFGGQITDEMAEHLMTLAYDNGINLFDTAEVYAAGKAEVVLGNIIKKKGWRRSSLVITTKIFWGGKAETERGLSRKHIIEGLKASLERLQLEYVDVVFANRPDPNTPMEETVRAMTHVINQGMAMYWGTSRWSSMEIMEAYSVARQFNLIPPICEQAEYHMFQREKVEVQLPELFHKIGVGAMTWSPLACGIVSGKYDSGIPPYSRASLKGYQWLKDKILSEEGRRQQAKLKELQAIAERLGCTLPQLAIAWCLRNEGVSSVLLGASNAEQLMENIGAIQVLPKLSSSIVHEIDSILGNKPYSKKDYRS
The target is the same in assay [5]. Kind of assay: KvBeta positive modulators, primary screen, biochemical, NADPH fluorescence (AID 623;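 active means NADPH fluorescence slope more negative than the mean of all samples by about 3 SD, 99.7% confidence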;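 further: fluorescence intensity change per second fitted from 20 to 320 s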). Particulars: Recombinant KvBeta, NADPH fluorescence decrease slope, 10 min; at 10 µM; stronger effect = lower value.
Assay [6] addresses Muscarinic acetylcholine receptor M4 (Homo sapiens) (UniProt P08173). As to the kind of experiment: compounds altering M4/GIRK thallium flux, either direction, primary screen, M4 allosteric agonist project, cell-based, HEK293 M4/GIRK, BTC-AM (AID 625;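 active means fluorescence slope after compound addition differing from the mean of all tested samples at 99.7% confidence, mostly higher but some lower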;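 further: thallium influx through GIRK channels coupled to M4 in HEK293 cells with BTC-AM dye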). Particulars: at 10 µM, actives lie on both sides. The essentials:
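System: HEK293 cells with M4 receptor and GIRK channels | Incubation: Cells overnight at 37 °C, BTC-AM loading 1 h, reads 2 min total | Technique: Kinetic BTC-AM fluorescence sampled at 1 Hz, 10 s pre-addition baseline | Measure: Post-addition slope, 15–24 s, of baseline-normalized fluorescence | Control set: Carbachol positive, DMSO negative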

Assay [7] is described as follows: inhibitors of Sendai virus-induced IRF3 signaling, primary screen, TLR/RLR signaling modifier project, cell-based, Sendai virus stimulus, luciferase, 10K MLSCN set (AID 602276;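 active means inhibition at or above 50% at 10 µM; inactive means inhibition below 50%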;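 further: firefly luciferase from ISG56 promoter only with Renilla not read in this screen; 0% = Sendai virus plus DMSO and 100% = medium plus DMSO without virus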). Particulars: HEK293 RL24 IRF3 luciferase reporter, at 10 µM, stronger effect = higher value.
The nature of assay [8]: inhibitors of poly I:C-induced TLR3 signaling, primary screen, cell-based, poly I:C stimulus, luciferase, 10K MLSCN set (AID 602277;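 active means inhibition of the reporter signal at or above 50%; inactive means inhibition below 50%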). As to conditions: HEK293-TLR3 RL24 IRF3 luciferase reporter, at 10 µM, stronger effect = higher value.

Calls of active or inactive are those of the source.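 How the source made its calls, unless noted: active means fluorescence slope higher than the sample average by over 3 SD (cut at about -0.22 in these data, passing the limit was not always enough); inactive means the rest.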

Muscarinic acetylcholine receptor M4 (Homo sapiens), sequence (P08173 whole entry, looked up): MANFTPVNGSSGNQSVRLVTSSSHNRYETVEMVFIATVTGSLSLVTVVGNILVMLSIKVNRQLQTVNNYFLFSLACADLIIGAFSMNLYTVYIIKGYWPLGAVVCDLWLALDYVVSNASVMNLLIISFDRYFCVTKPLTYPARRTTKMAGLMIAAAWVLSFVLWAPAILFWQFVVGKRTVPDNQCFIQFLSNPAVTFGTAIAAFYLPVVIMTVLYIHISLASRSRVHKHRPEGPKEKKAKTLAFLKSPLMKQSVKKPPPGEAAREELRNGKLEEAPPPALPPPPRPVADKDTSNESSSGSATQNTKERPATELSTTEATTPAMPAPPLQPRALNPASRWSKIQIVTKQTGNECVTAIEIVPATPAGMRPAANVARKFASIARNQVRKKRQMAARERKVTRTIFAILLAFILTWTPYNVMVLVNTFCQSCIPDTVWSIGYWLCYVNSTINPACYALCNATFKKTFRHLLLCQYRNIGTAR

Take `CCCCNC(=O)CN(C1CCCCC1)S(C)(=O)=O`: the cell count in assay [1] turned out to be 422. Further, the inhibition was 1.2% (inactive) in assay [1], -22.8% (inactive) in assay [3], 16.6% (inactive) in assay [7] and 14.9% (inactive) in assay [8]. For the same compound, in assay [2], the inhibition of aggregation was -3.6% (inactive). Moreover, the results for the nuclei count in assay [2] and in assay [3] were 99.8% and 103%, respectively. Also, the fluorescence slope in assay [4] was -0.551 (inactive); in assay [6], 0.0049 (inactive). For the same compound, the NADPH fluorescence slope in assay [5] is 1.8e-07 (inactive).

`CCOC(=O)C1CCCN(C(=O)c2cc3c(C)nc4ccccc4c3o2)C1` (stereo not drawn): the cell count in assay [1] amounted to 525. Moreover, the inhibition in assay [1] was -14.7% (inactive); in assay [3], -91.4% (inactive); in assay [7] it was 14.5% (inactive); in assay [8], 5.32% (inactive). In addition, the inhibition of aggregation in assay [2] is 8.7% (inactive). The nuclei count was found to be 100% in assay [2] and 119% in assay [3]. Moreover, the figures for the fluorescence slope in assay [4] and in assay [6] were -0.522 (inactive) and 0.00625 (inactive), respectively. Also, the NADPH fluorescence slope in assay [5] is 0.000185 (inactive).

With `CCn1nnc(NC(=O)c2cc3ccccc3o2)n1`, in assay [1], the cell count stood at 332. Moreover, the inhibition is 0.5% (inactive) in assay [1], -51% (inactive) in assay [3], -50.7% (inactive) in assay [7] and -120% (inactive) in assay [8]. Besides, the inhibition of aggregation in assay [2] is 7.1% (inactive). Also, the figures for the nuclei count in assay [2] and in assay [3] were 87.2% and 102%, respectively. The figures for the fluorescence slope in assay [4] and in assay [6] were -0.297 (inactive) and 0.00628 (inactive), respectively. For the same compound, the NADPH fluorescence slope in assay [5] is -7.3e-06 (inactive).

As to `CCOC(=O)c1cnc(-n2nc(C)cc2C)nc1NC(C)c1ccccc1` (stereo not drawn), in assay [1], the cell count is 605. The inhibition was -9.5% (inactive) in assay [1], 13.2% (inactive) in assay [3], 8.07% (inactive) in assay [7] and 0.674% (inactive) in assay [8]. Also, the inhibition of aggregation in assay [2] is 8.7% (inactive). For the same compound, the nuclei count amounted to 94.4% in assay [2] and 93.5% in assay [3]. The fluorescence slope in assay [4] was -0.57 (inactive); in assay [6] it was 0.00529 (inactive). Besides, the NADPH fluorescence slope in assay [5] is -9.1e-05 (inactive).

Take `CCN(CC)S(=O)(=O)c1ccc(N2CCCC2)c(C(=O)OCC(=O)/C(C#N)=C(\C)N)c1`: the cell count in assay [1] turned out to be 560. Further, the inhibition in assay [1] was -16% (inactive); in assay [3], 8.4% (inactive); in assay [7], 15.9% (inactive); in assay [8], 24.1% (inactive). Further, the inhibition of aggregation in assay [2] is 6.5% (inactive). Further, the nuclei count was determined as 98.3% in assay [2] and 101% in assay [3]. Also, the values for the fluorescence slope in assay [4] and in assay [6] were -0.428 (inactive) and 0.00583 (inactive), respectively. Further, the NADPH fluorescence slope in assay [5] is 6.6e-05 (inactive).

With `CCCOc1ccc(N2C(=O)CC(NCCCN3CCC(C(N)=O)CC3)C2=O)cc1` (stereo not drawn), the cell count in assay [1] was found to be 322. Moreover, the inhibition in assay [1] is -0.7% (inactive); in assay [3], -32% (inactive); in assay [7] it was 19.4% (inactive); in assay [8], 19.7% (inactive). Further, the inhibition of aggregation in assay [2] was 9.6% (inactive). In addition, the nuclei count stood at 121% in assay [2] and 110% in assay [3]. Also, the fluorescence slope was -0.429 (inactive) in assay [4] and 0.00445 (inactive) in assay [6]. Also, the NADPH fluorescence slope in assay [5] was -4.4e-05 (inactive).

On to `CCOC(=O)CSc1nnc(-c2cccnc2)n1Cc1ccccc1`, for which the cell count in assay [1] was found to be 568. The inhibition was 16.6% (inactive) in assay [1], -105% (inactive) in assay [3], -4.13% (inactive) in assay [7] and 1.14% (inactive) in assay [8]. Besides, in assay [2], the inhibition of aggregation was 10.1% (inactive). Besides, the nuclei count in assay [2] was 97.1%; in assay [3] it was 158%. For the same compound, the figures for the fluorescence slope in assay [4] and in assay [6] were -0.576 (inactive) and 0.00573 (inactive), respectively. Also, the NADPH fluorescence slope in assay [5] is 1.1e-05 (inactive).

With `Cc1cc(=O)oc2ccc(OCC(=O)N3CCC(C)CC3)cc12`, the cell count in assay [1] came to 400. Moreover, the inhibition was -3.9% (inactive) in assay [1], -41.1% (inactive) in assay [3], 17.3% (inactive) in assay [7] and 8.48% (inactive) in assay [8]. In addition, the inhibition of aggregation in assay [2] is -30.5% (inactive). The nuclei count in assay [2] amounted to 103%; in assay [3] it was 104%. Moreover, the fluorescence slope in assay [4] was -0.567 (inactive); in assay [6], 0.00366 (inactive). For the same compound, in assay [5], the NADPH fluorescence slope is -4.1e-05 (inactive).

The values are drawn from PubChem BioAssay.
